Measured values as given in the array DNA melting data of Ke et al. (doi:10.1101/2024.01.08.574731).

What was measured:
[1] = folding enthalpy; higher = less favourable; fluorescence melt of hairpins on a sequencing array, two-state fit; details: sodium 0.088 M
In short: (§1)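 Folding enthalpy and melting temperature come from bootstrapped two-state fits to Cy3 fluorescence of library hairpins carrying annealed Cy3 and quencher oligos on a sequenced MiSeq flow cell. Imaging was done in 50 mM Na-HEPES pH 8.0, 25 mM NaCl, stepping by 2.5 °C up to 60 °C, and signals were normalised to pre-quench Cy3 and to control constructs. Results of four replicates were combined by inverse variance, and fitted temperatures were raised by 9.35 °C to match UV melts.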

[2] = melting temperature; fluorescence melt of hairpins on a sequencing array, two-state fit, raised by 9.35 °C to match UV melts; details: sodium 0.088 M
In short: as §1

Sequence	folding enthalpy [1]	Tm [2]
GATCCGCATCGGATC ((((((...))))))	-38.3 kcal/mol	56.5 °C
GATCCGCCATCGGATC ((((((....))))))	-37 kcal/mol	57.4 °C
GATCCGCCGACGGATC ((((((....))))))	-38 kcal/mol	58.3 °C
GATCCGCCGCCGGATC ((((((....))))))	-42.4 kcal/mol	59 °C
GATCCGCGAAAGCGAATC (((.(((....))).)))	-20.2 kcal/mol	49.2 °C
GATCCGCGCACGGATC ((((((....))))))	-39.2 kcal/mol	59.1 °C
GATCCGCGCCCGGATC ((((((....))))))	-45.8 kcal/mol	56.5 °C
GATCCGCGGACGGATC ((((((....))))))	-37.5 kcal/mol	56.2 °C
GATCCGCGGCCGGATC ((((((....))))))	-38.4 kcal/mol	56 °C
GATCCGCGTTCGGATC ((((((....))))))	-36 kcal/mol	59 °C
GATCCGCTGCGGATC ((((((...))))))	-48.3 kcal/mol	57.5 °C
GATCCGCTTACGGATC ((((((....))))))	-37.3 kcal/mol	59 °C
GATCCGGAACCGGATC ((((((....))))))	-39.9 kcal/mol	62.5 °C
GATCCGGACTCGGATC ((((((....))))))	-49.4 kcal/mol	59.2 °C
GATCCGGAGCCGGATC ((((((....))))))	-60.6 kcal/mol	56.3 °C
GATCCGGCGTCGGATC ((((((....))))))	-45.3 kcal/mol	58.2 °C
GATCCGGCTACGGATC ((((((....))))))	-40.2 kcal/mol	67.8 °C
GATCCGGCTGCGGATC ((((((....))))))	-38.4 kcal/mol	61 °C
GATCCGGGAAACCAGATC ((((.((....)).))))	-27.8 kcal/mol	35.6 °C
GATCCGGGAAACCGGGTC ((.((((....)))).))	-41.6 kcal/mol	54.5 °C
GATCCGGGACGGATC ((((((...))))))	-37.1 kcal/mol	68.9 °C
GATCCGGGATCGGATC ((((((....))))))	-40.1 kcal/mol	61.9 °C
GATCCGGGCGCGGATC ((((((....))))))	-39 kcal/mol	59.8 °C
GATCCGGTATCGGATC ((((((....))))))	-42.5 kcal/mol	63.5 °C

Sequence	folding enthalpy [1]	Tm [2]
GATCCGGTCACGGATC ((((((....))))))	-34.7 kcal/mol	69.3 °C
GATCCGGTGCCGGATC ((((((....))))))	-59.2 kcal/mol	58 °C
GATCCGTAACGGATC ((((((...))))))	-34.1 kcal/mol	57.6 °C
GATCCGTACACGGATC ((((((....))))))	-43.2 kcal/mol	61.2 °C
GATCCGTACCCGGATC ((((((....))))))	-39 kcal/mol	56.4 °C
GATCCGTAGCCGGATC ((((((....))))))	-47.9 kcal/mol	56.1 °C
GATCCGTCATCGGATC ((((((....))))))	-39 kcal/mol	59.3 °C
GATCCGTCCCGGATC ((((((...))))))	-39.4 kcal/mol	61 °C
GATCCGTCTACGGATC ((((((....))))))	-45.5 kcal/mol	63.7 °C
GATCCGTCTGCGGATC ((((((....))))))	-44.5 kcal/mol	61.1 °C
GATCCGTGCCGGATC ((((((...))))))	-44.5 kcal/mol	57.9 °C
GATCCGTGGACGGATC ((((((....))))))	-41 kcal/mol	62.9 °C
GATCCGTGGGCGGATC ((((((....))))))	-30.1 kcal/mol	66.1 °C
GATCCGTGTCCGGATC ((((((....))))))	-34 kcal/mol	57.5 °C
GATCCGTTCACGGATC ((((((....))))))	-51 kcal/mol	67.4 °C
GATCCGTTGCGGATC ((((((...))))))	-43 kcal/mol	57.3 °C
GATCCTAAATAGGATC ((((((....))))))	-35.8 kcal/mol	49.2 °C
GATCCTAACGAGGATC ((((((....))))))	-44.8 kcal/mol	50.6 °C
GATCCTAAGAAGGATC ((((((....))))))	-35.3 kcal/mol	48 °C
GATCCTAAGAGGATC ((((((...))))))	-29.6 kcal/mol	53.8 °C
GATCCTAATAGGATC ((((((...))))))	-27.7 kcal/mol	51.9 °C
GATCCTACATAGGATC ((((((....))))))	-35.5 kcal/mol	52.8 °C
GATCCTACGAGGATC ((((((...))))))	-29.5 kcal/mol	53.4 °C
GATCCTACTGAGGATC ((((((....))))))	-39.7 kcal/mol	50.6 °C

Sequence	folding enthalpy [1]	Tm [2]
GATCCTAGAAGGATC ((((((...))))))	-40.9 kcal/mol	53.4 °C
GATCCTAGCAAGGATC ((((((....))))))	-33.2 kcal/mol	52.8 °C
GATCCTATCAAGGATC ((((((....))))))	-34.3 kcal/mol	54.6 °C
GATCCTCAATAGGATC ((((((....))))))	-34.2 kcal/mol	49.5 °C
GATCCTCAGTAGGATC ((((((....))))))	-35.4 kcal/mol	49.9 °C
GATCCTCCAAAGGATC ((((((....))))))	-28.8 kcal/mol	50.4 °C
GATCCTCCCCAGGATC ((((((....))))))	-43.7 kcal/mol	50.4 °C
GATCCTCCCTAGGATC ((((((....))))))	-39.7 kcal/mol	50.8 °C
GATCCTCCGAGGATC ((((((...))))))	-33.1 kcal/mol	53.1 °C
GATCCTCGAAGGATC ((((((...))))))	-26.7 kcal/mol	50.1 °C
GATCCTCGATAGGATC ((((((....))))))	-29.4 kcal/mol	50.2 °C
GATCCTCGCAAGGATC ((((((....))))))	-32.6 kcal/mol	54.8 °C
GATCCTCGCCAGGATC ((((((....))))))	-37.4 kcal/mol	50.7 °C
GATCCTCTAAAGGATC ((((((....))))))	-39.3 kcal/mol	52.4 °C
GATCCTCTAGAGGATC ((((((....))))))	-42.6 kcal/mol	56.4 °C
GATCCTGCGAGGATC ((((((...))))))	-33.7 kcal/mol	53.9 °C
GATCCTGCGTAGGATC ((((((....))))))	-44.2 kcal/mol	51.4 °C
GATCCTGCTGAGGATC ((((((....))))))	-52.2 kcal/mol	51.4 °C
GATCCTGCTTAGGATC ((((((....))))))	-42.9 kcal/mol	52.4 °C
GATCCTGGAAGGATC ((((((...))))))	-31.6 kcal/mol	62.8 °C
GATCCTGGCAGGATC ((((((...))))))	-39.7 kcal/mol	57.7 °C
GATCCTGGCGAGGATC ((((((....))))))	-48.3 kcal/mol	54.6 °C
GATCCTGTAGAGGATC ((((((....))))))	-36 kcal/mol	55.5 °C
GATCCTGTCAGGATC ((((((...))))))	-36.7 kcal/mol	56.5 °C
